# High-throughput results as filed in PubChem.
# An excerpt weighted towards active compounds, which were near 1.6% of everything screened.
# PLCb3 inh – blocks human PLC-beta3 enzyme activity; inhibition, % at 12.2 µM; 370,000 tested, 0.18% active; Q01970; Purified PLC-beta3, fluorogenic substrate, fluorescence; in the data active = inhibition above about 11%
# PLC-gamma1 inh – blocks human PLC-gamma1 enzyme activity; purified PLC-gamma1, fluorogenic substrate, fluorescence; inhibition, % at 12.2 µM; 370,000 tested, 0.84% active; AID 720700
# sPLA2-III inh – Blocks human group III sPLA2 activity | QFRET BODIPY PC-A2 liposome hydrolysis, fluorescence | inhibition, % at 12.2 µM | 370,000 tested, 0.56% active | AID 743126;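 active = inhibition above mean plus 3 SD of compounds lying within the high and low control bounds, cut at about 19% in these data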
# proCasp3 act – activators of human procaspase-3. P42574. recombinant procaspase-3 D3A, Ac-DEVD-pNA absorbance 405 nm. activation, % at 8.5 µM. 330,000 tested, 0.11% active. AID 463141;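 active = activation above the mean of all tested compounds plus 3 SD, cut at about 21% in these data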
# Target sequence (P42574 whole entry D9A/D28A/D175A): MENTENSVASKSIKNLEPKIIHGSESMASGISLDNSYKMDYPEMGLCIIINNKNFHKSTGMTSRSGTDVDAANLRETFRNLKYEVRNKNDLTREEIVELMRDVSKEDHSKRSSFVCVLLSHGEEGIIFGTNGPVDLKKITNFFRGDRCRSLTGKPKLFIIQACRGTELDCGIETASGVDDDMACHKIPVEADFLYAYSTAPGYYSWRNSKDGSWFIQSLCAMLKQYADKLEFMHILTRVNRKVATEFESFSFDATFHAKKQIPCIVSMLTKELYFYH
#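 Test system: Procaspase-3 D3A mutant; medium: Zinc-free HEPES/NaCl buffer with 0.01% Triton X-100 at pH 7.4; reagent: DEVD-pNA substrate; doses: one concentration, 8.5 µM nominal, 0.8% DMSO; times: 1 h preincubation plus 2 h reaction at 25 °C; signal: Epi-absorbance at 405 nm of released p-nitroaniline, 0 and 120 min; replicates: singlicate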
# procasp7 counter – activates human procaspase-7, counter-screen for procaspase-3 activators; P55210; recombinant procaspase-7, Ac-DEVD-pNA absorbance 405 nm; D23A/D198A/D206A triple mutant, cannot self-cleave; scale: DMSO 0, 5 µM enzyme 100; activation, % at 8.5 µM; 330,000 tested, 0.093% active; AID 463210;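 active = percent activation above the screen-wide mean plus 3 SD, cut at about 25% in these data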
# Target sequence (P55210 whole entry D23A/D198A/D206A): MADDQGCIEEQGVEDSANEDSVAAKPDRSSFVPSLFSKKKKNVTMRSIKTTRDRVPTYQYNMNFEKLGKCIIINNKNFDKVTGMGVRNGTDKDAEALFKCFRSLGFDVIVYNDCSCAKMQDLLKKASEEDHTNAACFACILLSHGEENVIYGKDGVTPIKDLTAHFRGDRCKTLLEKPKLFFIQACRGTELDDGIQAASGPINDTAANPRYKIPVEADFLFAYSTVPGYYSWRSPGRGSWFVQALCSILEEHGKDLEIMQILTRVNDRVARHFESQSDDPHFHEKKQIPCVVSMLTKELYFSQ
#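 Test system: Procaspase-7 triple mutant (PC-7 D3A). Also added: Ac-DEVD-pNA substrate, 400 µM as added. Schedule: 1 h enzyme–compound preincubation and 2 h substrate reaction, both 25 °C. Signal: p-Nitroaniline absorbance at 405 nm, read at 0 and 120 min. Control set: low DMSO alone, high DMSO plus 5 µM PC-7.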
# PLCgamma1 ctr – PLC-gamma1 inhibition, counter-screen for PLC-beta3 hits. 3,300 tested, 3.1% active. purified PLC-gamma1, fluorogenic substrate, fluorescence. inhibition, % at 12.3 µM. shares compounds with PLC-gamma1 inh. AID 743258
# PLCbeta3 conf – human PLC-beta3 inhibition, confirmation; shares compounds with PLC-gamma1 inh; purified PLC-beta3, fluorogenic substrate fluorescence; inhibition, % at 12.3 µM; 3,300 tested, 1% active; in the data active = inhibition above about 11%
# Hits are given with their value; i = inactive; nt = no result given. Rule as the data show it, unless noted: active = inhibition above about 9.5%; inactive = the rest.
SMILES,PLCb3 inh,PLC-gamma1 inh,sPLA2-III inh,proCasp3 act,procasp7 counter,PLCgamma1 ctr,PLCbeta3 conf
Cc1ccc(N2CC(C(=O)OCC(=O)NNC(=O)c3ccccc3)CC2=O)cc1 (stereo unspecified),i,11,i,i,i,i,i
O=C(Nc1ccnn1C1CCN(C(=O)c2cnsn2)CC1)c1cccc(F)c1,i,i,i,i,i,nt,nt
CCN(CC)S(=O)(=O)c1ccc(OCC(=O)NC2CCS(=O)(=O)C2)c([N+](=O)[O-])c1 (stereo unspecified),i,i,i,i,i,nt,nt
O=C(Nc1cc(Cl)ccc1O)C1CC(c2c(F)cccc2Cl)=NO1 (stereo unspecified),i,10.1,i,i,i,i,i
COC(=O)c1cccc(NC(=O)CN2CCN(c3ccc(OC)cc3)CC2)c1,i,12.9,i,i,i,i,i
Cc1c(O)ccc2c(CN3CCN(CCO)CC3)cc(=O)oc12,i,i,i,i,i,nt,nt
C=CCCC(=O)N1CCCC(Cc2cccc(Cl)c2)(C(=O)OCC)C1 (stereo unspecified),i,11.6,i,i,i,i,i
CC(=O)NC1CC(C)(C)N(OC(C)=O)C(C)(C)C1,i,10.4,i,nt,nt,i,i
Cn1c(SCC(=O)NNC(=S)Nc2ccccc2)nnc1-c1ccccc1,i,i,i,i,i,nt,nt
O=C(CN1CCN(c2ccccn2)CC1)Nc1ccccc1,i,i,i,i,i,nt,nt
Cc1ccc(S(=O)(=O)N2CCOCC2)cc1NC(=O)Cn1c(=O)ccn(Cc2ccccc2)c1=O,i,i,i,nt,nt,nt,nt
Cc1c(N(C)S(=O)(=O)c2cccc(C(=O)NCc3cccnc3)c2)c(=O)n(-c2ccccc2)n1C,i,i,i,nt,nt,nt,nt
CC(NC(=O)c1ccc([N+](=O)[O-])cc1Cl)C1CC2CCC1C2 (stereo unspecified),i,11,i,i,i,i,i
COc1ccc2ccccc2c1/C=N/NC(=O)c1cccc(Br)c1,i,i,i,i,i,nt,nt
CN(C)S(=O)(=O)c1ccc(C(=O)Nc2nnc(Cc3ccccc3)s2)cc1,11,i,i,i,i,i,i
O=C1NC[C@H](Cc2ccc(O)cc2)N(C[C@@H]2CCCN2C[C@H](Cc2ccc(O)cc2)N2C[C@H](Cc3ccccc3)N(CCc3ccccc3)C(=O)C2=O)C1=O,12.4,i,i,nt,nt,i,i
O=C(CNCc1ccc(Cl)cc1)Nc1ccc2c(c1)OCCO2,i,10,i,i,i,i,i
CC(=O)Nc1ccc(NC(=S)Nc2ccc(F)cc2)cc1,i,i,i,i,i,nt,nt
Cc1noc(C)c1S(=O)(=O)Nc1ccc2c(c1)C(=O)N([C@H](C)CO)C[C@H](C)[C@H](CN(C)C(=O)NC(C)C)OCCCC[C@@H](C)O2,i,10.9,i,nt,nt,i,i
CCCCOc1ccc(C(=O)NC2CCCCN(CCC)C2=O)cc1 (stereo unspecified),i,i,i,nt,nt,nt,nt
COc1ccc(CNCC(O)COc2cccc3c2OC(C)(C)C3)cc1 (stereo unspecified),i,i,i,i,i,nt,nt
Clc1cc(Cl)c2nc(N3CCCC3)sc2c1,i,12,i,i,i,i,i
CC1(C)CC(NC(=O)c2ccncc2)CC(C)(C)N1O,i,11,i,i,i,i,i
CC(C)(C)C1CCC(=O)N(CCC#N)CC1 (stereo unspecified),i,11,i,i,i,i,i
CO/N=C/c1cc([N+](=O)[O-])ccc1Sc1ccc(C)cc1,i,10,i,i,i,i,i
SMILES,PLCb3 inh,PLC-gamma1 inh,sPLA2-III inh,proCasp3 act,procasp7 counter,PLCgamma1 ctr,PLCbeta3 conf
O=C(c1ccc(Cl)cc1)N1CCCOC1,13,16,i,i,i,i,i
O=C(Nc1cccc(Cl)c1)c1csc(COCCO)n1,i,10.0,i,nt,nt,i,i
O=C(O)c1cccc(Nc2cc(Cl)c3nonc3c2[N+](=O)[O-])c1,i,13,i,i,i,i,i
CCN(C(=O)COC(=O)c1ccc(C=O)cc1)c1c(N)n(Cc2ccccc2)c(=O)[nH]c1=O,i,18.9,i,i,i,i,i
CCC(C)NC(=O)C1CCC(=O)N(c2cc(OC)c(OC)c(OC)c2)C1c1ccc(OC)cc1 (stereo unspecified),i,i,i,i,i,nt,nt
Cc1ccc(NCC(=O)N/N=C/c2cc(O)ccc2[N+](=O)[O-])cc1,i,i,i,i,i,nt,nt
CCCCN1C[C@H](CO)Oc2cccc(F)c2S1(=O)=O,i,i,i,nt,nt,nt,nt
O=C(CC1N=C(Cc2ccccc2)NNC1=O)N/N=C/c1ccc([N+](=O)[O-])cc1 (stereo unspecified),i,i,i,i,i,nt,nt
O=C(Cc1cccs1)Nc1nc(-c2ccc(F)cc2F)cs1,i,13,i,i,i,i,i
CN(C(=O)COc1cccc(C#N)c1)C1CCS(=O)(=O)C1 (stereo unspecified),i,11,i,i,i,i,i
CC1(C(=O)NS(=O)(=O)c2cccc(Cl)c2)CCN1C(=O)Cc1ccsc1 (stereo unspecified),i,10,i,nt,nt,i,i
CC(C)C(=O)Nc1ccc(NC(=S)NC(=O)c2ccc([N+](=O)[O-])cc2)cc1,i,i,i,i,i,nt,nt
Cn1ncc2nc[nH]c(=O)c21,i,10,i,i,i,i,i
CC(=O)N=c1sc2ccccc2n1C,i,i,i,i,i,nt,nt
CC(=O)N1CCN(C(=O)c2cc(S(=O)(=O)N(C)c3ccc(F)cc3)ccc2Cl)CC1,i,i,i,i,i,nt,nt
CN(CC(=O)Nc1cccc(F)c1)C(=O)c1csc2c1CCCC2,i,i,i,i,i,nt,nt
CCCCN(CCCNC(=O)Cn1nc(CC)n2c(cc3sc(C)cc32)c1=O)Cc1ccccc1,i,i,i,i,i,nt,nt
Cc1ccc(C)c(NC(=O)CN(C)C(=O)c2ccc(Cl)nc2)c1,i,i,i,i,i,nt,nt
O=C(c1ccc([N+](=O)[O-])cc1)N1CCOC12CCN(c1ncc(C(F)(F)F)cc1Cl)CC2,i,11.0,i,i,i,i,i
CCOc1cc(CNCCc2ccc(S(N)(=O)=O)cc2)ccc1OCc1ccc(Cl)cc1,i,20.7,i,i,i,i,i
Cc1ccccc1NC(=O)CCCNC(=O)c1ccc(Cl)cc1,i,i,i,i,i,nt,nt
Cc1cc(C)nc(N2N=C(C(F)(F)F)CC2=O)n1,i,i,i,i,i,nt,nt
O=C(NCCC1=CCCCC1)c1ccc2c(c1)N(Cc1ccccc1)C(=O)CS2,i,11,i,i,i,i,i
C[C@H](NC(=O)c1ccco1)C(=O)Nc1nc(-c2ccccn2)cs1,i,i,i,nt,nt,nt,nt
COc1ccc(C)cc1-n1c(SCC(=O)N2CCOCC2)nc2ccccc2c1=O,i,i,i,nt,nt,nt,nt
